Tests used:
[1] = Cytotoxicity against human Hs578T cells assessed as reduction of cell viability after 48 hrs by calcein-AM-based fluorescence analysis; assay type: functional; details: Hs-578T
Summary of the method: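 Cells seeded at 3,000 per well in DMEM with 10% FBS and left overnight at 37 °C. A range of compound concentrations or vehicle was then added for 48 h. Cells were washed with DPBS pH 7.4 and loaded with 2 μM calcein-AM for 30 min at 25 °C. Fluorescence read at ex 490/em 520 nm; viability is given relative to untreated control (100%). Mean ± s.d.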

[2] = Cytotoxicity against human SKOV3 cells after 48 hrs by SRB assay; assay type: functional; details: SK-OV-3, 48 h
Summary of the method: (§1)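 NCI-60 five-dose screen: compounds dissolved in DMSO/H2O, tested at five 10-fold dilutions (10^-4 to 10^-8 M) for 48 h. Growth measured by sulforhodamine B optical density at time zero and after 48 h drug or vehicle exposure. Percentage growth calculated relative to control. GI50 is the molar concentration giving 50% reduction in net cell growth versus day-0 cell numbers.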

[3] = Cytotoxicity against human OVCAR8 cells after 48 hrs by SRB assay; assay type: functional; details: OVCAR-8, 48 h; summary of the method: as §1
[4] = test system: NCI-H23; assay: Cytotoxicity against human NCI-H23 cells after 48 hrs by SRB assay; assay type: functional; details: NCI-H23, 48 h; summary of the method: as §1
[5] = Cytotoxicity against human HL-60(TB) cells after 48 hrs by SRB assay; assay type: functional; details: HL-60, 48 h; summary of the method: as §1
[6] = test system: SN12C; assay: Cytotoxicity against human SN12C cells after 48 hrs by SRB assay; assay type: functional; summary of the method: as §1
[7] = Cytotoxicity against human NCI-ADR-RES cells after 48 hrs by SRB assay; assay type: functional; summary of the method: as §1
[8] = test system: NCI-H226; assay: Cytotoxicity against human NCI-H226 cells after 48 hrs by SRB assay; assay type: functional; details: NCI-H226, 48 h; summary of the method: as §1
[9] = Cytotoxicity against human BT549 cells after 48 hrs by SRB assay; assay type: functional; details: BT-549, 48 h; summary of the method: as §1
[10] = Cytotoxicity against human SF268 cells after 48 hrs by SRB assay; assay type: functional; details: SF-268, 48 h; summary of the method: as §1
[11] = test system: NCI-H460; assay: Cytotoxicity against human NCI-H460 cells after 48 hrs by SRB assay; assay type: functional; details: NCI-H460, 48 h; summary of the method: as §1
[12] = test system: K562; assay: Cytotoxicity against human K562 cells after 48 hrs by SRB assay; assay type: functional; details: K562, 48 h; summary of the method: as §1
[13] = test system: U-251; assay: Cytotoxicity against human U251 cells after 48 hrs by SRB assay; assay type: functional; details: U-251, 48 h
Summary of the method: (§2)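 NCI-60 five-dose screen. Compounds dissolved in DMSO/H2O and tested at five 10-fold dilutions (10^-4 to 10^-8 M) for 48 h. Growth read by sulforhodamine B optical density at time zero and after 48 h of exposure to compound or vehicle. Percent growth calculated against control. GI50 is the molar concentration giving 50% reduction in net cell growth relative to cell number on day 0.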

[14] = Cytotoxicity against human SF295 cells after 48 hrs by SRB assay; assay type: functional; details: SF-295, 48 h; summary of the method: as §1
[15] = Cytotoxicity against human MOLT4 cells after 48 hrs by SRB assay; assay type: functional; details: MOLT-4, 48 h; summary of the method: as §1
[16] = Cytotoxicity against human UACC62 cells after 48 hrs by SRB assay; assay type: functional; details: UACC-62, 48 h; summary of the method: as §2
[17] = test system: ACHN; assay: Cytotoxicity against human ACHN cells after 48 hrs by SRB assay; assay type: functional; summary of the method: as §1
[18] = Cytotoxicity against human SW620 cells after 48 hrs by SRB assay; assay type: functional; details: SW-620, 48 h; summary of the method: as §1
[19] = target: Tubulin (Sus scrofa, UniProt P02554+P02550); assay: Inhibition of porcine brain tubulin polymerization by spectrophotometric analysis
Summary of the method: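 Tubulin at 4 mg/mL in cold 80 mM PIPES pH 6.9 with 2 mM MgCl2, 0.5 mM EGTA, GTP and 10% glycerol. Compound (added as 10x stock in 50% DMSO) or DMSO was preincubated 2 min at 37 °C in a prewarmed plate. Cold tubulin was then added, and polymerization at 37 °C was followed by A340 over time. Dose-response, mean ± s.d., n=3.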

[20] = Cytotoxicity against human Caki1 cells after 48 hrs by SRB assay; assay type: functional; details: CAKI-1, 48 h; summary of the method: as §1
[21] = Cytotoxicity against human UACC257 cells after 48 hrs by SRB assay; assay type: functional; details: UACC-257, 48 h; summary of the method: as §2
[22] = Cytotoxicity against human UO31 cells after 48 hrs by SRB assay; assay type: functional; details: UO-31, 48 h; summary of the method: as §2
[23] = test system: SR; assay: Cytotoxicity against human SR cells after 48 hrs by SRB assay; assay type: functional; summary of the method: as §1
[24] = Cytotoxicity against human SNB19 cells after 48 hrs by SRB assay; assay type: functional; details: SNB-19, 48 h; summary of the method: as §1
[25] = test system: MDA-MB-231; assay: Cytotoxicity against human MDA-MB-231 cells after 48 hrs by SRB assay; assay type: functional; details: MDA-MB-231, 48 h; summary of the method: as §1
[26] = Cytotoxicity against human SNB75 cells after 48 hrs by SRB assay; assay type: functional; details: SNB-75, 48 h; summary of the method: as §1
[27] = Cytotoxicity against human Hs 578T cells after 48 hrs by SRB assay; assay type: functional; summary of the method: as §1
[28] = Cytotoxicity against human RPMI8226 cells after 48 hrs by SRB assay; assay type: functional; details: RPMI-8226, 48 h; summary of the method: as §1
[29] = test system: CCRF-CEM; assay: Cytotoxicity against human CCRF-CEM cells after 48 hrs by SRB assay; assay type: functional; summary of the method: as §1
[30] = test system: SK-MEL-5; assay: Cytotoxicity against human SK-MEL-5 cells after 48 hrs by SRB assay; assay type: functional; details: SK-MEL-5, 48 h; summary of the method: as §1
[31] = test system: MDA-MB-468; assay: Cytotoxicity against human MDA-MB-468 cells after 48 hrs by SRB assay; assay type: functional; details: MDA-MB-468, 48 h; summary of the method: as §1
[32] = test system: T47D; assay: Cytotoxicity against human T47D cells after 48 hrs by SRB assay; assay type: functional; summary of the method: as §2
[33] = test system: 786-0; assay: Cytotoxicity against human 786-0 cells after 48 hrs by SRB assay; assay type: functional; details: 786-0, 48 h; summary of the method: as §1
[34] = Cytotoxicity against human LOXIMVI cells after 48 hrs by SRB assay; assay type: functional; details: LOX IMVI; summary of the method: as §1
[35] = test system: SK-MEL-2; assay: Cytotoxicity against human SK-MEL-2 cells after 48 hrs by SRB assay; assay type: functional; details: SK-MEL-2, 48 h; summary of the method: as §1
[36] = test system: MDA-MB-435; assay: Cytotoxicity against human MDA-MB-435 cells after 48 hrs by SRB assay; assay type: functional; details: MDA-MB-435, 48 h; summary of the method: as §1
[37] = test system: HT-29; assay: Cytotoxicity against human HT-29 cells after 48 hrs by SRB assay; assay type: functional; details: HT-29, 48 h; summary of the method: as §1
[38] = Cytotoxicity against human PC3 cells after 48 hrs by SRB assay; assay type: functional; details: PC-3, 48 h; summary of the method: as §1
[39] = Cytotoxicity against human HCT15 cells after 48 hrs by SRB assay; assay type: functional; details: HCT-15, 48 h; summary of the method: as §1
[40] = Cytotoxicity against human DU145 cells after 48 hrs by SRB assay; assay type: functional; details: DU-145, 48 h; summary of the method: as §1
[41] = Cytotoxicity against human SF539 cells after 48 hrs by SRB assay; assay type: functional; details: SF-539, 48 h; summary of the method: as §1
[42] = Cytotoxicity against human RXF393 cells after 48 hrs by SRB assay; assay type: functional; details: RXF 393, 48 h; summary of the method: as §1
[43] = Cytotoxicity against human TK10 cells after 48 hrs by SRB assay; assay type: functional; details: TK-10, 48 h; summary of the method: as §2
[44] = test system: NCI-H522; assay: Cytotoxicity against human NCI-H522 cells after 48 hrs by SRB assay; assay type: functional; details: NCI-H522, 48 h; summary of the method: as §1
[45] = Cytotoxicity against human COLO205 cells after 48 hrs by SRB assay; assay type: functional; details: COLO 205, 48 h; summary of the method: as §1
[46] = test system: MCF7; assay: Cytotoxicity against human MCF7 cells after 48 hrs by SRB assay; assay type: functional; details: MCF7, 48 h; summary of the method: as §1
[47] = Cytotoxicity against human OVCAR4 cells after 48 hrs by SRB assay; assay type: functional; details: OVCAR-4, 48 h; summary of the method: as §1
[48] = test system: KM12; assay: Cytotoxicity against human KM12 cells after 48 hrs by SRB assay; assay type: functional; details: KM12, 48 h; summary of the method: as §1
[49] = test system: M14; assay: Cytotoxicity against human M14 cells after 48 hrs by SRB assay; assay type: functional; details: M14, 48 h; summary of the method: as §1
[50] = test system: A549; assay: Cytotoxicity against human A549 cells after 48 hrs by SRB assay; assay type: functional; details: A549, 48 h; summary of the method: as §1
[51] = test system: SK-MEL-28; assay: Cytotoxicity against human SK-MEL-28 cells after 48 hrs by SRB assay; assay type: functional; details: SK-MEL-28, 48 h; summary of the method: as §1
[52] = test system: A498; assay: Cytotoxicity against human A498 cells after 48 hrs by SRB assay; assay type: functional; details: A498, 48 h; summary of the method: as §1
[53] = Cytotoxicity against human OVCAR5 cells after 48 hrs by SRB assay; assay type: functional; details: OVCAR-5, 48 h; summary of the method: as §1
[54] = Cytotoxicity against human HCT116 cells after 48 hrs by SRB assay; assay type: functional; details: HCT-116, 48 h; summary of the method: as §1
[55] = Cytotoxicity against human OVCAR3 cells after 48 hrs by SRB assay; assay type: functional; details: OVCAR-3, 48 h; summary of the method: as §1
[56] = Cytotoxicity against human HCC2998 cells after 48 hrs by SRB assay; assay type: functional; details: HCC 2998, 48 h; summary of the method: as §1

COc1cc(-c2n[nH]nc2-c2cc3ccccc3o2)cc(OC)c1OC
GI50 [1]: 20 nM

COc1cc(-c2n[nH]nc2-c2c[nH]c3ccccc23)cc(OC)c1OC
GI50 [2]: 42 nM | GI50 [3]: 1160 nM | GI50 [4]: 270 nM | GI50 [5]: 46 nM | GI50 [6]: 1390 nM | GI50 [7]: 34 nM | GI50 [8]: 390 nM | GI50 [9]: 28 nM | GI50 [10]: 71 nM | GI50 [11]: 42 nM | GI50 [12]: 53 nM | GI50 [13]: 59 nM | GI50 [14]: 32 nM | GI50 [15]: 160 nM | GI50 [16]: 43 nM | GI50 [17]: 43 nM | GI50 [18]: 43 nM | IC50 [19]: 18500 nM | GI50 [20]: 44 nM | GI50 [21]: 13900 nM | GI50 [22]: 87 nM | GI50 [23]: 90 nM | GI50 [24]: 61 nM | GI50 [25]: 89 nM | GI50 [26]: 30 nM | GI50 [27]: 42 nM | GI50 [28]: 90 nM | GI50 [29]: 48 nM | GI50 [30]: 43 nM | GI50 [31]: 42 nM | GI50 [32]: 48 nM | GI50 [33]: 35 nM | GI50 [34]: 71 nM | GI50 [35]: 30 nM | GI50 [36]: 14 nM | GI50 [37]: 33 nM | GI50 [38]: 44 nM | GI50 [39]: 35 nM | GI50 [40]: 90 nM | GI50 [41]: 31 nM | GI50 [42]: 164 nM | GI50 [43]: 1390 nM | GI50 [44]: 21 nM | GI50 [45]: 34 nM | GI50 [46]: 29 nM | GI50 [47]: 1160 nM | GI50 [48]: 45 nM | GI50 [49]: 36 nM | GI50 [50]: 90 nM | GI50 [51]: 112 nM | GI50 [52]: 35 nM | GI50 [53]: 381 nM | GI50 [54]: 41 nM | GI50 [55]: 33 nM | GI50 [56]: 440 nM
